A short description of data set [1]: folding enthalpy; higher = less favourable; fluorescence melt of hairpins on a sequencing array, two-state fit. The settings on record: sodium 0.088 M. The essentials: (§1)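 To match UV melts, fitted temperatures were raised by 9.35 °C. These fits were bootstrapped two-state models that gave melting temperature and folding enthalpy, combined by inverse variance over four replicates. The input was normalised Cy3 fluorescence of library hairpins with annealed Cy3 and quencher oligos on a sequenced MiSeq flow cell, imaged in 50 mM Na-HEPES pH 8.0, 25 mM NaCl in 2.5 °C steps up to 60 °C.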

A short description of data set [2]: melting temperature; fluorescence melt of hairpins on a sequencing array, two-state fit, raised by 9.35 °C to match UV melts. The note with it: sodium 0.088 M. The essentials: as §1

Turning to GAGTGTGCGAAAGCACTC (((..(((....)))))), in data set [1], the folding enthalpy is -9.39 kcal/mol. Further, the Tm in data set [2] is 37.8 °C.

Take GGGTACGAAAGTACACCC ((((((....)))..))): in data set [1], the folding enthalpy is -13.4 kcal/mol. The Tm in data set [2] is 50.2 °C.

As for GCAGAGCGAAAGCCCAGC ((.(.((....)).).)), the folding enthalpy in data set [1] is -12.2 kcal/mol. In data set [2], the Tm was 33 °C.

As for GCAAACCGAAAGGTCTGC (((.(((....))).))), the folding enthalpy in data set [1] was -29.8 kcal/mol. For the same sequence, in data set [2], the Tm stood at 49.8 °C.

GCTAAGACGAAAGTCAGC (((..(((....)))))): the folding enthalpy in data set [1] is -20.4 kcal/mol. Besides, in data set [2], the Tm stood at 44.3 °C.

With GCATGTCGAAAGACCTGC (((.(((....))).))), in data set [1], the folding enthalpy was -37.4 kcal/mol. For the same sequence, the Tm in data set [2] came out at 50.6 °C.

Turning to GCAGGGCGAAAGCCTTGC (((.(((....))).))), in data set [1], the folding enthalpy is -40.3 kcal/mol. In addition, the Tm in data set [2] is 61.2 °C.

As to GAATATGGAAACATATCC (.(((((....))))).), in data set [1], the folding enthalpy is -13.6 kcal/mol. The Tm in data set [2] turned out to be 24.6 °C.

Consider GATCACGGTGGTGATC ((((((....)))))), for which the folding enthalpy in data set [1] is -37.2 kcal/mol. Besides, in data set [2], the Tm was determined as 58.3 °C.

Take GTTAGGGGAAACCCTAGC (.(((((....))))).): the folding enthalpy in data set [1] was -21.5 kcal/mol. In addition, in data set [2], the Tm was 40.7 °C.

Turning to GCACGGCGAAAGCTTTGC (((..((....))..))), the folding enthalpy in data set [1] is -22.6 kcal/mol. Also, the Tm in data set [2] came out at 38.3 °C.

Take GGATTCGAAAGAAGCTCC ((((((....)))..))): in data set [1], the folding enthalpy is -14.2 kcal/mol. Moreover, the Tm in data set [2] was determined as 32.8 °C.

In the case of CGCGGACCGCTCCGCG ((((((....)))))), the folding enthalpy in data set [1] was -34.1 kcal/mol. Also, the Tm in data set [2] turned out to be 63.1 °C.

Consider GCCAATGCGAAAGCAGGC (((..(((....)))))), for which, in data set [1], the folding enthalpy is -21.7 kcal/mol. Further, in data set [2], the Tm came out at 53 °C.

In the case of GTACCCGGAAACGGGTGC (.(((((....))))).), in data set [1], the folding enthalpy was -20.1 kcal/mol. Also, the Tm in data set [2] is 60.1 °C.

In the case of GCCCGACGAAAGTCGGC (((.(((....)))))), the folding enthalpy in data set [1] is -8.71 kcal/mol. For the same sequence, in data set [2], the Tm turned out to be 61.4 °C.

Take GATCTAGTTCTAGATC ((((((....)))))): the folding enthalpy in data set [1] is -34.8 kcal/mol. In data set [2], the Tm came to 46.6 °C.

Consider GTGCTGGGAAACTAGCAC (((((.(....).))))), for which, in data set [1], the folding enthalpy is -41.3 kcal/mol. In data set [2], the Tm was determined as 54.3 °C.

With GAGACGGAAACGTCTC ((((((....)))))), the folding enthalpy in data set [1] was -39.8 kcal/mol. Besides, in data set [2], the Tm amounted to 63.3 °C.

As for GCGACGCATCGC ((((....)))), the folding enthalpy in data set [1] was -16 kcal/mol. For the same sequence, the Tm in data set [2] stood at 49.8 °C.

As to GCGCACGGAAACACGCGC ((((..(....)..)))), the folding enthalpy in data set [1] was -32.9 kcal/mol. The Tm in data set [2] worked out at 51.6 °C.

In the case of GAACCCGAAAGGGCTTTC ((((((....)))..))), the folding enthalpy in data set [1] is -10.4 kcal/mol. The Tm in data set [2] worked out at 33.8 °C.

As to GCGAAACATCGC ((((....)))), in data set [1], the folding enthalpy is -21.5 kcal/mol. Besides, the Tm in data set [2] was 48.7 °C.

With GACGGACGAAAGTCAGTC (((.(((....))).))), the folding enthalpy in data set [1] was -37.5 kcal/mol. Moreover, in data set [2], the Tm came out at 59.5 °C.

For the sequence GCGATACGAAAGTAACGC (((.(((....))).))), the folding enthalpy in data set [1] is -41.5 kcal/mol. Further, the Tm in data set [2] was 57.9 °C.

With GACCGGGGAAACCCAGTC (((.(((....))).))), the folding enthalpy in data set [1] was -23.6 kcal/mol. For the same sequence, the Tm in data set [2] stood at 42.8 °C.

Turning to GTTGTGGGAAACCGTAAC (((..((....))..))), the folding enthalpy in data set [1] was -13 kcal/mol. Besides, in data set [2], the Tm was found to be 29.2 °C.

Take GTGGATGGAAACACCCAC ((((.((....)).)))): the folding enthalpy in data set [1] was -32.6 kcal/mol. Besides, in data set [2], the Tm was 44.2 °C.

As for GACAGCCGAAAGGCGTC (((.(((....)))))), in data set [1], the folding enthalpy was -12.7 kcal/mol. The Tm in data set [2] is 60 °C.

On to GATCATCTGCATGATC ((((((....)))))), for which, in data set [1], the folding enthalpy is -36 kcal/mol. In addition, in data set [2], the Tm came out at 46.2 °C.

In the case of GATCGCACCGGCGATC ((((((....)))))), the folding enthalpy in data set [1] is -33.7 kcal/mol. For the same sequence, the Tm in data set [2] is 68.3 °C.

Consider GACAGTCCGAAAGGAGTC (((..(((....)))))), for which the folding enthalpy in data set [1] is -17 kcal/mol. For the same sequence, in data set [2], the Tm was 30.3 °C.

Consider GAGGCCGAAAGGCACCTC ((((((....)))..))), for which the folding enthalpy in data set [1] was -8.77 kcal/mol. Also, the Tm in data set [2] was 40 °C.

As to GGTTAGGGAAACCTGACC (((.(((....))).))), in data set [1], the folding enthalpy is -33 kcal/mol. Also, in data set [2], the Tm came out at 48 °C.

Turning to GCTTAGCGAAAGCAAAGC ((((.((....)).)))), the folding enthalpy in data set [1] was -23.6 kcal/mol. Besides, the Tm in data set [2] was 59.8 °C.

Regarding GCATCAACGAAAGTTTGC (((..(((....)))))), in data set [1], the folding enthalpy was -16.9 kcal/mol. The Tm in data set [2] was found to be 30.8 °C.

Take TAAACGAAAGTTTA (((((....))))): the folding enthalpy in data set [1] is -15.4 kcal/mol. In data set [2], the Tm was determined as 41.5 °C.

Values taken from the array DNA melting data of Ke et al. (doi:10.1101/2024.01.08.574731).
